The source of these data is ChEMBL document CHEMBL1157326, “Nortriterpenoids from Schisandra lancifolia” (J Nat Prod, 2006).

A short description of data set [1]: Selectivity index, CC50 for human C8166 cells to EC50 for HIV1 3B. It counts as toxicity, cell-based. Conditions: read-out: Ratio CC50/EC50. In a few lines:
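The ratio is built from a CC50 (MTT viability of C8166 cells) and an EC50 (inhibition of HIV-1 cytopathic effect in C8166 cells), both determined in parallel.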

Data set [2] relates to Human immunodeficiency virus 1. The data set can be described thus: Antiviral activity against HIV1 3B in human C8166 cells assessed as inhibition of virus-induced cytopathic effect. It counts as functional, organism-based. Conditions: Human immunodeficiency virus 1, 3B. In short, it runs like this: (§1)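 C8166 cells were used for both assays, with AZT as the positive control. Protection from HIV-1 cytopathic effect gave the EC50, and MTT viability on the same cells, run in parallel, gave the CC50.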

A short description of data set [3]: Cytotoxicity against human C8166 cells by MTT method. It counts as cell-based. In a few lines: as §1

Structures are written as SMILES. ≈ marks a conversion by molar mass, not a printed value. Some results are limits rather than exact numbers.

For `CC1=C[C@@H]([C@H]2[C@H](C)C(=O)[C@@]3(C)CC[C@]45C[C@]67OC(=O)C[C@H]6OC(C)(C)[C@@H]7C[C@H](O)[C@H]4C(=O)[C@@](O)(O5)[C@@H]23)OC1=O` [LANCIFODILACTONE I], in data set [1], the selectivity ratio was greater than 2.08. In data set [2], the EC50 – broadly, the concentration that produces a half-maximal response – amounted to 96.4 µg/mL (≈ 177 µM). Moreover, the CC50 (commonly the concentration at which the toxic effect on the cells reaches its halfway point) in data set [3] is greater than 200 µg/mL.

In the case of `CC(=O)O[C@H]1C[C@H]2C(C)(C)O[C@@H]3CC(=O)O[C@@]32C[C@]23CC[C@]4(C)C(=O)[C@@H](C)[C@H]([C@@H]5C=C(C)C(=O)O5)[C@@H]4[C@](O)(O2)C(=O)[C@H]13` [LANCIFODILACTONE J], the selectivity ratio in data set [1] is greater than 2.26. Besides, in data set [2], the EC50 was found to be 88.3 µg/mL (≈ 151 µM). The compound further had a CC50 in data set [3] greater than 200 µg/mL.

Consider `CC1=C[C@@H]([C@H]2[C@H](C)C(=O)[C@@]3(C)CC[C@]45C[C@]67OC(=O)C[C@H]6OC(C)(C)[C@@H]7CC=C4C(=O)[C@@](O)(O5)[C@@H]23)OC1=O` [LANCIFODILACTONE K], for which, in data set [1], the selectivity ratio is greater than 2.55. The EC50 in data set [2] came out at 78.5 µg/mL (≈ 149 µM). In data set [3], this compound returned a CC50 greater than 200 µg/mL.

For the compound `C[C@@H]1C(=O)[C@@]2(C)CC[C@]34C[C@]56OC(=O)C[C@H]5OC(C)(C)[C@@H]6C[C@H](O)[C@H]3C(=O)[C@@]3(O[C@H]5[C@H](OC(=O)[C@]5(C)O)[C@@H]1[C@H]32)O4` [LANCIFODILACTONE L], the selectivity ratio in data set [1] is greater than 2. Besides, the EC50 in data set [2] is 100 µg/mL (≈ 178 µM). In addition, the CC50 in data set [3] was greater than 200 µg/mL.

With `CC1=C2[C@H]3OC(=O)[C@@H](C)[C@H]3O[C@]34O[C@@]5(CC[C@](C)(C1=O)[C@H]23)C[C@]12OC(=O)C[C@H]1OC(C)(C)[C@@H]2C[C@H](O)[C@H]5C4=O` [LANCIFODILACTONE M], in data set [1], the selectivity ratio is greater than 2.61. For the same compound, the EC50 in data set [2] is 76.6 µg/mL (≈ 141 µM). This compound had a CC50 in data set [3] greater than 200 µg/mL.

As for `C[C@@H]1C(=O)[C@@]2(C)CC[C@]34C[C@]56OC(=O)C[C@H]5OC(C)(C)[C@@H]6CC=C3C(=O)[C@@]3(O[C@H]5[C@H](OC(=O)[C@]5(C)O)[C@@H]1[C@H]32)O4` [LANCIFODILACTONE N], the selectivity ratio in data set [1] was determined as 2.4. Moreover, the EC50 in data set [2] was determined as 77.6 µg/mL (≈ 143 µM). In data set [3], this compound yielded a CC50 of 186 µg/mL (≈ 343 µM).

Consider `Cc1cn([C@H]2C[C@H](N=[N+]=[N-])[C@@H](CO)O2)c(=O)[nH]c1=O` [ZIDOVUDINE], for which, in data set [1], the selectivity ratio is greater than 60600. Also, the 50% effective concentration (EC50) in data set [2] was 0.0033 µg/mL (≈ 0.0123 µM). Also, the cytotoxic concentration (CC50) in data set [3] is greater than 200 µg/mL.
